In ChEMBL document CHEMBL1649472, “Soft-tissue penetration of ceftobiprole in healthy volunteers determined by in vivo microdialysis” (Antimicrob Agents Chemother, 2009):
Values after ≈ are worked out from the molar mass of the structure shown.

Experiments:
[1] = AUC in plasma of healthy human at 500 mg, po administered at tablet formulation with immediate release by microdialysis; format: ADME, organism-based
[2] = AUC in plasma of healthy human at 500 mg, po administered at tablet formulation with maximum release by microdialysis; format: ADME, organism-based
[3] = AUC in plasma of healthy human at 750 mg. po administered at tablet formulation with maximum release by microdialysis; format: ADME, organism-based
[4] = Cmax in muscle of healthy human at 200 mg/l administered via microdialysis probe up to 12 hrs; format: ADME, organism-based, Muscle tissue
Method in brief: (§1)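 Twelve healthy volunteers were given a single 500 mg dose as a 2-h i.v. infusion. Microdialysis probes in skeletal muscle and s.c. adipose tissue were perfused with lactated Ringer's at 1.5 μl/min. Each probe was calibrated by retrodialysis with drug at 200 mg/liter, followed by a 4-h washout. Dialysate was collected every 20 min to 12 h, then at 16 and 24 h, and assayed by HPLC-UV. Values were recovery-corrected and analysed noncompartmentally.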

[5] = Half life in adipose tissue of healthy human at 200 mg/l administered via microdialysis probe up to 12 hrs; format: ADME, tissue-based; method in brief: as §1
[6] = AUClast in adipose tissue of healthy human at 200 mg/l administered via microdialysis probe up to 12 hrs; format: ADME; design: time < 12 hr; method in brief: as §1
Staphylococcus aureus = experiment: Antibacterial activity against methicillin-resistant Staphylococcus aureus; format: functional
Streptococcus pneumoniae = experiment: Antibacterial activity against penicillin-resistant Streptococcus pneumoniae; format: functional
[7] = fT>MIC in adipose tissue of healthy human at 500 mg, iv by microdialysis
[8] = fT>MIC in skeletal muscle of healthy human at 500 mg, iv by microdialysis
[9] = Volume of distribution at steady state in plasma of healthy human at […] […]; format: ADME, organism-based; details: read-out: Vdss
Method in brief: (§2)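 Twelve healthy volunteers received a single 500 mg dose as a 2-h i.v. infusion. K2EDTA blood was drawn from the opposite arm from predose to 24 h over 13 timepoints. Plasma was precipitated with acetonitrile/formic acid and perchloric acid. Protein binding was measured by ultrafiltration at 2 and 12 h, and free levels were derived per subject. Analysis was noncompartmental: linear-trapezoidal AUC, with λz from terminal-phase regression.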

[10] = AUC (0 to infinity) in adipose tissue of healthy human at 200 mg/l administered via microdialysis probe up to 12 hrs; format: ADME; design: time infinity; method in brief: as §1
[11] = AUC (0 to infinity) in plasma of healthy human at […] up to 12 hrs; format: ADME; design: time infinity; method in brief: as §2
[12] = AUC (0 to infinity) in muscle of healthy human at 200 mg/l administered via microdialysis probe up to 12 hrs; format: ADME, tissue-based, Muscle tissue; design: time infinity; method in brief: as §1
[13] = Cmax in adipose tissue of healthy human at 200 mg/l administered via microdialysis probe up to 12 hrs; format: ADME, organism-based; method in brief: as §1
[14] = Ratio of AUC in adipose tissue to fAUC in plasma of healthy human at 200 mg/l administered via microdialysis probe up to 12 hrs; format: ADME; details: other
[15] = Half life in muscle of healthy human at 200 mg/l administered via microdialysis probe up to 12 hrs; format: ADME, tissue-based, Muscle tissue; method in brief: as §1
[16] = AUClast in muscle of healthy human at 200 mg/l administered via microdialysis probe up to 12 hrs; format: ADME, tissue-based, Muscle tissue; design: time < 12 hr; method in brief: as §1
[17] = AUC in plasma of healthy human at 400 mg, po by microdialysis; format: ADME, organism-based

Q: Which AUC [1] does the source give for N[C@@H](C(=O)N[C@@H]1C(=O)N2C(C(=O)O)=C(Cl)CS[C@H]12)c1ccccc1 [CEFACLOR ANHYDROUS] here?
A: 17600 ng·h/mL

Q: And the AUC [2]?
A: 13700 ng·h/mL

Q: And the AUC [3]?
A: 22100 ng·h/mL

Q: With Nc1nc(/C(=N/O)C(=O)N[C@@H]2C(=O)N3C(C(=O)O)=C(/C=C4\CCN([C@@H]5CCNC5)C4=O)CS[C@H]23)ns1 [CEFTOBIPROLE] as the compound, how does the Cmax [4] read?
A: 14000 ng/mL

Q: And the half-life [5]?
A: 2.56 h

Q: And the AUC(0-t) at 12 h [6]?
A: 34300 ng·h/mL

Q: And the MIC90 (Staphylococcus aureus)?
A: 2 µg/mL (≈ 3.74 µM)

Q: What about the MIC90 (Streptococcus pneumoniae) of the same compound?
A: 2 µg/mL (≈ 3.74 µM)

Q: What about the Efficacy [7] of the same compound?
A: 35.1%

Q: What about the Efficacy [8] of the same compound?
A: 53.6%

Q: What about the Vd [9] of the same compound?
A: 14.6 L

Q: And the AUC(0-inf) [10]?
A: 36500 ng·h/mL

Q: What about the AUC(0-inf) [11] of the same compound?
A: 98000 ng·h/mL

Q: What about the AUC(0-inf) [12] of the same compound?
A: 53200 ng·h/mL

Q: And the Cmax [13]?
A: 9610 ng/mL

Q: What about the “Ratio AUC” value [14] of the same compound?
A: 0.49

Q: What about the half-life [15] of the same compound?
A: 2.61 h

Q: What about the AUC(0-t) at 12 h [16] of the same compound?
A: 50600 ng·h/mL

Q: With C=CC1=C(C(=O)O)N2C(=O)[C@@H](NC(=O)/C(=N\OCC(=O)O)c3csc(N)n3)[C@H]2SC1 [CEFIXIME] as the compound, how does the AUC [17] read?
A: 25600 ng·h/mL

Q: With COCC1=C(C(=O)O)N2C(=O)[C@@H](NC(=O)/C(=N\OC)c3csc(N)n3)[C@H]2SC1 [CEFPODOXIME] as the compound, how does the AUC [17] read?
A: 22400 ng·h/mL
